Source: PubChem BioAssay
An excerpt weighted towards active compounds, which were near 2.5% of everything screened.
PglD inh: C. jejuni PglD acetyltransferase inhibitors, primary screen, biochemical, DTNB colorimetric, single point; purified PglD enzyme, DTNB colorimetric CoA detection; inhibition, % at 12.5 µM; actives 0.098% (n = 360,000); in the data active = inhibition above about 16%, passing the limit was not always enough
E-sel inducer: E-selectin induction in HUVECs, primary screen, imaging, HUVEC, immunofluorescence imaging, single point; P16581; normalized: neutral wells 0, TNF-alpha wells 100; activation, % at 7.58 µM; actives 0.37% (n = 260,000);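 active = mean E-selectin-positive cell signal at least 10% of the positive control, reached in at least 60% of replicates, without over 20% cell loss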
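System: HUVEC / Compound: single concentration / Signal: immunofluorescence imaging / Read-out: percent E-selectin-positive cells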
DENV2 CPE: inhibitors of DENV2 cytopathic effect, primary screen, cell-based, plate reader, single concentration; AID 651640, 2012; DENV2-infected cells, cytopathic effect rescue; actives 1.7% (n = 350,000); CPE inhibition, % at 9.99 µM; in the data active = CPE inhibition above about 20%, passing the limit was not always enough; tested in BHK-21 cells;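 note: 0% = median of neutral control wells and 100% = median of positive control wells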
ERAP1 inh: human ERAP1 aminopeptidase inhibitors, primary screen, biochemical, single point, plate reader; Endoplasmic reticulum aminopeptidase 1 (Homo sapiens), Q9NZ08; recombinant ERAP1, Leu-AMC fluorescence, 60 min; inhibition, % at 10.7 µM; actives 0.15% (n = 340,000);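 active = mean replicate inhibition of at least 30%, or all replicates individually reaching that 30% level; inactive = mean below 30% and not every replicate reaching it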;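 note: 0% = neutral control wells and 100% = L-leucinethiol positive control wells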
Target sequence (Q9NZ08 whole entry, looked up): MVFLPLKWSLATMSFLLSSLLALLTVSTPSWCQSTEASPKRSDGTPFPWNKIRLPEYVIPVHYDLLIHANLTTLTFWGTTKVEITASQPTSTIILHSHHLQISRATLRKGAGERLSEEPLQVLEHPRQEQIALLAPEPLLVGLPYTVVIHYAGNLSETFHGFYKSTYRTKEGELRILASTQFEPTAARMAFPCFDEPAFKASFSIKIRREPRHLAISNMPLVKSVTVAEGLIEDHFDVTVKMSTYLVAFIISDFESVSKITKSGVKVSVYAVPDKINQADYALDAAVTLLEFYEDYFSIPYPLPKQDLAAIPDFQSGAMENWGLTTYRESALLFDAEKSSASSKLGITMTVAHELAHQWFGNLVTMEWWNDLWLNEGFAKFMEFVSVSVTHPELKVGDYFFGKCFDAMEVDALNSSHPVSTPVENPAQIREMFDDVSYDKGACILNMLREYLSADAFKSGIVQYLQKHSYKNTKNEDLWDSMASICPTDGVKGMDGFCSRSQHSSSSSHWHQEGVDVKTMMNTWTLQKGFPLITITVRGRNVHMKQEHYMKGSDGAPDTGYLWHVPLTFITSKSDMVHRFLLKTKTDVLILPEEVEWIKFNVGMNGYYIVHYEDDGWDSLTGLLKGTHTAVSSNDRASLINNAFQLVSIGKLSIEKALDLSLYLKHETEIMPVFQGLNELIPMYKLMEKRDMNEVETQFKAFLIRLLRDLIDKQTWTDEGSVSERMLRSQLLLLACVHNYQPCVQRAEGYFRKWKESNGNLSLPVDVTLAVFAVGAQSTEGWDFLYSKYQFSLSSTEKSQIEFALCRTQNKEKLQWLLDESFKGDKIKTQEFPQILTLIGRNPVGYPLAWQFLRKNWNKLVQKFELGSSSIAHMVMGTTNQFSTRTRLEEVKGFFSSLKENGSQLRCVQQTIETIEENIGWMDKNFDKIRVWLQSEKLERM
SIRT5 block: SIRT5 desuccinylase inhibitors, primary screen, biochemical, fluorescence imaging, single point, set 5; NAD-dependent protein deacylase sirtuin-5, mitochondrial (Homo sapiens), Q9NXA8; Purified SirT5, succinyl-peptide AMC, trypsin-coupled fluorescence; inhibition, % at 15 µM; actives 1.1% (n = 330,000); AID 652115, 2013; in the data active = inhibition above about 15%
* hit, by the source's call; u = inconclusive; x = no result shown.

SMILES	PglD inh	E-sel inducer	DENV2 CPE	ERAP1 inh	SIRT5 block
Cc1ccc(Nc2nc(-c3sc(N)nc3C)cs2)cc1	0	7	47*	3	-1
C[C@H](CO)N1C[C@H](C)[C@@H](CN(C)Cc2ccc(Oc3ccccc3)cc2)Oc2c(NC(=O)Nc3ccc(C(F)(F)F)cc3)cccc2C1=O	5	x	24*	-4	3
COc1ccc(S(=O)(=O)Nc2cccc3c2O[C@H](CN(C)S(=O)(=O)c2ccc(C)cc2)[C@@H](C)CN([C@H](C)CO)C3=O)cc1	2	0	8	x	x
COc1ccc(-c2nnc3ccc(SCC(=O)N4CCCCC4)nn23)cc1OC	1	-1	30*	2	1
C[C@@H]1CN([C@@H](C)CO)C(=O)c2cc(NC(=O)CCCN(C)C)ccc2O[C@@H](C)CCCCO[C@@H]1CN(C)C(=O)Cc1ccccc1	2	0	64*	0	-2
O=C(CCN1CCN(C(=O)c2ccccc2)CC1)c1ccc(Br)cc1	2	x	-4	7	-2
O=C(O)c1cccc(NC(=O)c2cn(-c3ccccc3)nc2-c2cccc(Br)c2)c1	-2	x	-4	-35	16*
O=C(COC(=O)C1(c2ccccc2)CC1)NNC(=O)c1ccccc1	x	x	u	-1	1
CC(C)c1ccc(Nc2ccc(C(=O)O)cc2[N+](=O)[O-])cc1	-2	2	10	2	30*
Cc1ccccc1CN1CCN(CC(=O)NC(C)c2ccccc2)CC1 (stereo unspecified)	-1	x	27*	-1	x
CC1CC(C)(C)NC(=O)O1 (stereo unspecified)	-2	x	x	x	x
Cc1noc(C)c1NC(=O)Nc1ccc2c(c1)C(=O)N([C@H](C)CO)C[C@@H](C)[C@H](CN(C)S(=O)(=O)c1ccc(Cl)cc1)O2	2	0	0	1	2
O=S1(=O)N[C@@H](Cc2ccccc2)COc2cc(N3CCOCC3)ccc21	x	0	54*	-7	-3
COc1ccc(NC(=O)Nc2cccc3c2O[C@@H](CN(C)Cc2ccc(C(=O)Nc4ccccc4N)cc2)[C@@H](C)CN([C@H](C)CO)C3=O)cc1	x	-2	-10	3	4
CO[C@@H]1CN(C)C(=O)c2cc(NS(C)(=O)=O)ccc2OC[C@@H](C)N(C(=O)c2ccc3c(c2)OCO3)C[C@@H]1C	0	u	-6	1	x
C/C=C(\C)CN1CCC(n2nccc2NC(=O)CCc2ccccc2)CC1	1	0	101*	0	-2
Cc1ccc(-c2nnc(-c3cccnc3)o2)cc1	4	0	-3	-3	-3
COc1ccc(C2=NN(C(=O)CCC(=O)O)C(c3ccc(OC)cc3)C2)cc1 (stereo unspecified)	1	x	2	-4	21*
CNC[C@@H]1Oc2ccc(NS(=O)(=O)c3ccc(Cl)cc3)cc2C(=O)N([C@@H](C)CO)C[C@@H]1C	2	x	8	3	-2
COCCNC(=O)c1ccc2c3n(nc2c1)-c1ccc(Cl)cc1CO3	-4	0	122*	4	x
C[C@@H](NC(=O)C[C@H]1CC[C@@H](NC(=O)CN2CCOCC2)[C@@H](CO)O1)c1ccccc1	0	0	5	0	17*
Cn1cnc(CCNC(=O)C[C@@H]2CC[C@H]3[C@@H](COC[C@@H](O)CN3C(=O)Nc3ccc(C(F)(F)F)cc3)O2)c1	0	0	-4	2	-1
COc1ccc(S(=O)(=O)N(C)C[C@@H]2Oc3c(NS(=O)(=O)c4ccc(C)cc4)cccc3C(=O)N([C@H](C)CO)C[C@H]2C)cc1	x	0	43*	0	0
COCCCN1C(=O)C(CC(=O)NCC2CCCCC2)CC(C(=O)N(C(C)C)C(C)C)=C1C (stereo unspecified)	-4	1	9	-2	-6
C[C@H]1CCCCO[C@H](CN(C)C(=O)Nc2ccc3c(c2)OCO3)[C@@H](C)CN([C@@H](C)CO)C(=O)c2cc(NC(=O)Cc3ccccc3)ccc2O1	2	0	27*	x	x
SMILES	PglD inh	E-sel inducer	DENV2 CPE	ERAP1 inh	SIRT5 block
CC(=O)N1[C@H](CO)[C@@H](c2ccc(C3=CCCCC3)cc2)[C@@H]1CNC(=O)CN(C)C	-1	0	22*	x	-1
O=C(c1ccc2c(c1)OCO2)N1CCC(Cc2ccccc2)CC1	x	x	25*	x	-6
COc1ccc(C#Cc2ccc([C@H]3[C@@H](CO)N4CCCCN(C(=O)c5ccncc5)C[C@@H]34)cc2)cc1	9	0	59*	-1	2
COc1ccccc1Cn1c(=S)[nH]c2cc(C(=O)N3CC(C)CC(C)C3)ccc2c1=O (stereo unspecified)	3	0	22*	6	4
C[C@H]1CN([C@@H](C)CO)C(=O)Cc2cc(NS(=O)(=O)c3cccs3)ccc2O[C@H]1CN(C)C(=O)Nc1ccc(F)cc1	2	14	1	-3	-2
Cc1noc(C)c1NC(=O)Nc1ccc2c(c1)C(=O)N([C@@H](C)CO)C[C@H](C)[C@@H](CN(C)Cc1ccc(Cl)c(Cl)c1)OCCCC[C@@H](C)O2	0	0	-5	-2	11
CCCC(=O)Nc1cc(OC)c(NC(=S)Nc2ccc(CC)cc2)cc1OC	4	x	0	2	1
COCCn1c(=S)[nH]c2ncccc2c1=O	-3	x	x	x	x
COc1ccc(C(=O)CC(=O)C(=O)Nc2cccc([N+](=O)[O-])c2C)cc1	x	0	30*	3	-2
CC(C)(C)c1ccc(OC(=O)N2CCOCC2)cc1	-2	x	-5	1	16*
COc1ccccc1Cc1c(C2CCCCC2)nc2c(C)cc(Br)cn12	x	-5	3	x	-2
O=C(c1cnccn1)N1CC(=O)N2[C@H](CO)[C@@H](c3ccc(C#CC4CC4)cc3)[C@H]2C1	x	0	u	-3	-1
O=C(C[n+]1ccsc1)c1ccccc1	-120	-1	31*	2	2
C[C@@H]1CCCCO[C@H](CN(C)C(=O)Nc2ccc(C(F)(F)F)cc2)[C@H](C)CN([C@@H](C)CO)C(=O)c2cc(NS(=O)(=O)c3ccccc3)ccc2O1	-4	0	40*	-4	0
Cc1cc(=O)oc2c(CN3CCOCC3)c(O)ccc12	-2	0	-5	10	-123
Cc1ccc(S(=O)(=O)Nc2ccc3c(c2)C(=O)N([C@@H](C)CO)C[C@@H](C)[C@@H](CN(C)Cc2ccc(-c4ccccc4)cc2)O3)cc1	4	7	4	-2	17*
COc1ccc(NC(=O)COc2cc(C)cc(C)c2)cc1S(=O)(=O)N1CCCCC1	-1	1	-1	-1	-2
CCOC(=O)C1(Cc2ccccc2C)CCCN(C(=O)c2ccccn2)C1 (stereo unspecified)	-1	1	0	25	-1
CC12CCC(=O)N1C(C(=O)N1CCN(S(=O)(=O)c3cccc(Cl)c3)CC1)CS2 (stereo unspecified)	x	x	0	2	-1
Cc1noc(C)c1NC(=O)Nc1ccc2c(c1)C(=O)N([C@@H](C)CO)C[C@@H](C)[C@H](CN(C)S(=O)(=O)c1ccc(Cl)cc1)O2	4	2	28*	1	6
COc1ccc(S(=O)(=O)NCc2cccnc2)cc1C(=O)N1CCCCC1	-1	x	u	-3	-2
CCC(=O)Nc1ccc2c(c1)OC[C@H](C)N(C(=O)c1ccccn1)C[C@H](C)[C@H](OC)CN(C)C2=O	x	0	34*	-3	1
C[C@H](CO)N1C[C@H](C)[C@@H](CN(C)Cc2cncnc2)Oc2cc(Br)ccc2S1(=O)=O	-4	0	-4	5	1
